# Experimental data published in PubChem BioAssay.
# The source made the active and inactive calls.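 The calls were made as follows, unless noted: active = a full or partial loss of lipid-probe fluorescence in the fish gall bladder, intestine or both, judged by eye; inactive = no fluorescence loss, or compound toxic to the fish.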
# How the values were obtained:
# [1] = inhibitors of TNFa-induced NFkB p65 translocation, primary screen, imaging, HUVEC, MLSMR starter and 10KST1 sets (AID 438;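 active = inhibition above 20% together with a positive visual image hit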;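 also: compound added about 3h40 before a 20 min TNFalpha stimulation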;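 as to inhibition: signal is the nuclear over cytoplasmic p65 intensity ratio per well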); conditions: HUVEC TNFa-induced p65 nuclear translocation; cell count: measured here: nuclei count (cytotoxicity indicator), at 2.08 µM; inhibition: at 2 µM, stronger effect = higher value, 0% TNFa-plus-vehicle, 100% no-TNFa wells
# [2] = inhibitors of E-selectin induction by TNFa, primary screen, imaging, HUVEC, immunofluorescence, MLSMR starter and 10KST1 sets (AID 487;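 active = visually confirmed hit in the image check and inhibition above 20%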;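 as to inhibition: signal is fraction of cell area covered by stained E-selectin grains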;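 as to nuclei count: 100% = median nuclei count of all wells on the same plate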); conditions: HUVEC TNFalpha-induced E-selectin immunofluorescence imaging, at 2 µM; inhibition: stronger effect = higher value; nuclei count: measured here: cell number, toxicity
# [3] = DUSP6 inhibitors restoring Erk phosphorylation by chemical complementation, primary imaging in DUSP6-transfected HeLa (AID 609;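 active = compounds giving at least 50% inhibition in the cell-based MKP-3 phosphatase rescue imaging test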;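 as to inhibition: phospho-Erk level distribution per well compared with pooled transfected vehicle control wells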); conditions: HeLa MKP-3 transfected, phospho-Erk imaging KS statistic, at 10 µM, cells stimulated with TPA for 15 min
# [4] = target: Dual specificity protein phosphatase 6 (Homo sapiens) (UniProt Q16828); assay: as above; conditions: HeLa MKP-3 transfected, phospho-Erk imaging KS statistic; at 10 µM; stronger effect = higher value; cells stimulated with TPA for 15 min
# Dual specificity protein phosphatase 6 (Homo sapiens), sequence (Q16828 whole entry, looked up): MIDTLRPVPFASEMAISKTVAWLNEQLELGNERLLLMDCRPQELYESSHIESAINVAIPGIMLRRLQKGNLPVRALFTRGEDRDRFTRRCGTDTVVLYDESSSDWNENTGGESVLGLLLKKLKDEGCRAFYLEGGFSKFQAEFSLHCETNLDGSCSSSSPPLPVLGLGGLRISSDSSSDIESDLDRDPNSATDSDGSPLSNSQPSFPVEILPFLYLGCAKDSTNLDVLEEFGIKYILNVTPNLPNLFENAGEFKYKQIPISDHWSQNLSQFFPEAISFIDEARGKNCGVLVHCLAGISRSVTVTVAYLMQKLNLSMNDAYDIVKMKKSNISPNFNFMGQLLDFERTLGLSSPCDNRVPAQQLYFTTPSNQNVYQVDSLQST
# [5] = target: Voltage-gated potassium channel subunit beta-2 (Rattus norvegicus) (UniProt P62483); assay: KvBeta enzyme negative modulators, primary screen, biochemical, NADPH fluorescence (AID 622;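 active = fluorescence slope higher than the sample average by over 3 SD, cut at about -0.22 in these data, passing the limit was not always enough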;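 also: slope of raw intensity against log time taken from 70 to 1610 s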); conditions: recombinant KvBeta, 4-cyanobenzaldehyde reduction, at 10 µM, stronger effect = higher value
# Voltage-gated potassium channel subunit beta-2 (Rattus norvegicus), sequence (P62483 whole entry, looked up): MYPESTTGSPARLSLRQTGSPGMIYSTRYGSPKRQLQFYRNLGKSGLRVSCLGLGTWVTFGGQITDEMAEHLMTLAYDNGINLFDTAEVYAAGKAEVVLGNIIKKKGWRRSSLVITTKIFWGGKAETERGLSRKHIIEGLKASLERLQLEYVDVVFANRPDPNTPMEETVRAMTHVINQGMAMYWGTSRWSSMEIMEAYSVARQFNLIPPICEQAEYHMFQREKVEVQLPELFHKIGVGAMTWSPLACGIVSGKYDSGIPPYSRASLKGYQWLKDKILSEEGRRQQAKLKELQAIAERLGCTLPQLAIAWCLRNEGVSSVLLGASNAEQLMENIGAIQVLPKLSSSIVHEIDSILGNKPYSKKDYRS
# [6] = target: Voltage-gated potassium channel subunit beta-2 (Rattus norvegicus) (UniProt P62483); assay: KvBeta positive modulators, primary screen, biochemical, NADPH fluorescence (AID 623;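 active = NADPH fluorescence slope more negative than the mean of all samples by about 3 SD, 99.7% confidence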;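 also: fluorescence intensity change per second fitted from 20 to 320 s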); conditions: Recombinant KvBeta, NADPH fluorescence decrease slope, 10 min; at 10 µM; stronger effect = lower value
# [7] = target: Muscarinic acetylcholine receptor M4 (Homo sapiens) (UniProt P08173); assay: compounds altering M4/GIRK thallium flux, either direction, primary screen, M4 allosteric agonist project, cell-based, HEK293 M4/GIRK, BTC-AM (AID 625;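 active = fluorescence slope after compound addition differing from the mean of all tested samples at 99.7% confidence, mostly higher but some lower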;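 also: thallium influx through GIRK channels coupled to M4 in HEK293 cells with BTC-AM dye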); conditions: at 10 µM, actives lie on both sides
# Muscarinic acetylcholine receptor M4 (Homo sapiens), sequence (P08173 whole entry, looked up): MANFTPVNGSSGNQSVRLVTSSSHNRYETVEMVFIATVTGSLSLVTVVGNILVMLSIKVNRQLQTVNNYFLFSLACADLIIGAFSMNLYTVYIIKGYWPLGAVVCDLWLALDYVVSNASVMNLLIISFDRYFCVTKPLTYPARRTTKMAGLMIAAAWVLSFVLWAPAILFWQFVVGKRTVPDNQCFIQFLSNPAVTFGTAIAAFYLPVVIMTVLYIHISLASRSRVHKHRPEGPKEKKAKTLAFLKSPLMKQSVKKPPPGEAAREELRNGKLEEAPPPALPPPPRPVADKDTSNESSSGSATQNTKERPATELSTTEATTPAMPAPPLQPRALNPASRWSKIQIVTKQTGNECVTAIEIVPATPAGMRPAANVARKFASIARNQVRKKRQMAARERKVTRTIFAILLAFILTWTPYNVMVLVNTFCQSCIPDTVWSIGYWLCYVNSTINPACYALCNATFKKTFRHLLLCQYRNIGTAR
# How it was run: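 Material – HEK293 cells with M4 receptor and GIRK channels · Buffer or medium – pH 7.3 thallium assay buffer · Doses – one dose, 10 µM final · Timing – cells overnight at 37 °C, BTC-AM loading 1 h, reads 2 min total · Measured by – kinetic fluorescence with BTC-AM dye · Controls – carbachol and DMSO controls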
# [8] = inhibitors of larval lipid processing in zebrafish, primary screen, whole organism, PED6 fluorescence, gall bladder and intestine (AID 686); conditions: Zebrafish larvae PED6 lipid processing, fluorescence scoring; screened at 20 µM (by protocol);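 also: larvae 5 to 7 days old with five fish per well; signal comes from phospholipase A2 cleavage of quenched PED6 carried via bile; overnight exposure to compound and PED6 before scoring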
# How it was run: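 system = live zebrafish larvae aged 5-7 days, whole organism | probe or stimulus = ingested quenched lipid PED6 at 100 nM | doses = 20 µM single dose | timing = overnight exposure | detection = fluorescence microscopy with visual scoring of gall bladder and intestine | read-out = visual per-well fluorescence inhibition score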
# [9] = inhibitors of Chlamydomonas gravitaxis, primary screen, whole organism, Chlamydomonas reinhardtii, WT vs cilia-less mutant, absorbance, 96-well (AID 463189;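 active = inhibition at or above 50% relative to wild type and mutant plate controls; inactive = inhibition below 50%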;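 also: 0% = wild type cc124 cells in DMSO and 100% = ciliumless bld1 mutant cells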); conditions: OD600 absorbance, 2 days, at 10 µM, stronger effect = higher value
# [10] = measured here: cell density z-score
# [11] = measured here: nuclear c-Myc green intensity z-score
# [12] = measured here: nuclear pErk red intensity z-score, stronger effect = higher value
SMILES,cell count [1],inhibition [1],inhibition [2],nuclei count [2] [%],"z-score [3, 10]","z-score [3, 11]","z-score [3, 12]",inhibition [4],fluorescence slope [5],NADPH fluorescence slope [6],fluorescence slope [7],outcome [8],inhibition [9]
COC(=O)CSc1nc(-c2cccs2)ccc1C#N,646,1.5% (inactive),-18.4% (inactive),154,0.598,-1.62,-0.658,2.92% (inactive),-0.456 (inactive),-4.2e-05 (inactive),0.00605 (inactive),inactive,-2.12% (inactive)
FC(F)(F)c1cccc(-n2cccc2/C=N/n2cnnc2)c1,415,-3.1% (inactive),39.9% (inactive),140,-1.39,0.953,1.88,-0.608% (inactive),-0.438 (inactive),-0.00012 (inactive),0.00494 (inactive),inactive,13.6% (inactive)
Cc1cc(C)n(-c2ncnc3sc(C)c(C)c23)n1,577,-0.8% (inactive),-64.7% (inactive),157,0.455,0.0261,1.38,19.8% (inactive),-0.293 (inactive),-3.5e-05 (inactive),0.00669 (inactive),inactive,-1.64% (inactive)
COc1ccccc1NC(=O)CSc1nnc(-c2ccc(NC(C)=O)cc2)n1C,661,-6% (inactive),-36.2% (inactive),198,-0.0402,-0.306,0.506,12.8% (inactive),-0.46 (inactive),-0.000106 (inactive),0.00538 (inactive),inactive,-1.17% (inactive)
Cc1cc2c(c(=O)n1Cc1ccccn1)C(c1ccc3c(c1)OCO3)C(C#N)=C(N)O2 (stereo unspecified),692,-7.3% (inactive),-44.9% (inactive),183,0.057,2.34,0.285,-2.91% (inactive),-0.451 (inactive),-5.4e-05 (inactive),0.00525 (inactive),inactive,11.3% (inactive)
O=C(COc1ccc(Cl)cc1)Nc1ccccc1CO,590,-0.5% (inactive),-9.8% (inactive),120,1.01,0.534,-0.247,5.42% (inactive),-0.435 (inactive),-0.000143 (inactive),0.00526 (inactive),inactive,-8.26% (inactive)
Cc1ccc(CNC(=O)c2cc3c(=O)n4ccccc4nc3n(Cc3ccco3)c2=N)cc1,620,2.6% (inactive),18.3% (inactive),134,-0.0379,0.826,-0.239,-2.29% (inactive),-0.456 (inactive),-4.8e-05 (inactive),0.00363 (inactive),active; weak signal in gallbladder and intestine,32.6% (inactive)
CCn1c(SCC(=O)N2CCOCC2)nc2sc3c(c2c1=O)CCCC3,577,-9.8% (inactive),-55% (inactive),122,-0.0545,-0.0901,0.641,-8.59% (inactive),-0.463 (inactive),-0.000111 (inactive),0.0048 (inactive),inactive,13.7% (inactive)
COc1ccc(/C(O)=C2/C(=O)C(=O)N(CCN3CCOCC3)C2c2cccnc2)cc1OC (stereo unspecified),364,-4.2% (inactive),-126% (inactive),151,-0.575,1.61,-0.594,11.9% (inactive),-0.486 (inactive),-4.1e-05 (inactive),0.00405 (inactive),inactive,-1.91% (inactive)
CCCNc1ncnc2c1cnn2-c1ccc(OC)cc1,631,-12.5% (inactive),-39.6% (inactive),185,-1.64,-0.363,0.771,1.42% (inactive),-0.37 (inactive),-4.9e-05 (inactive),0.00652 (inactive),inactive,-16% (inactive)
CCOC(=O)Oc1ccc2c(c1)C(C)=CC(C)(C)N2C(=O)OCC,618,2.2% (inactive),-42% (inactive),115,1.01,0.72,0.465,-13.3% (inactive),-0.433 (inactive),-4.7e-05 (inactive),0.00572 (inactive),inactive,-7.72% (inactive)
NC(=O)C1CCN(CCC(=O)Nc2ccc(Br)cc2)CC1,619,-14.3% (inactive),-30.8% (inactive),163,0.663,-1.51,0.0444,7.42% (inactive),-0.426 (inactive),-5.4e-05 (inactive),0.00492 (inactive),inactive,44% (inactive)
CC(=O)/C(C#N)=C1\NC(=O)C(Cc2ccccc2)S1 (stereo unspecified),574,-16.2% (inactive),5.4% (inactive),183,0.151,0.495,0.071,-8.59% (inactive),-0.425 (inactive),-6.1e-05 (inactive),0.00604 (inactive),inactive,3.86% (inactive)
CC(=O)Nc1ccc(OC(=O)CC2SC(=O)NC2=O)cc1 (stereo unspecified),552,-6.8% (inactive),-32.3% (inactive),97.7,-1.89,0.746,-1.34,-2.91% (inactive),-0.469 (inactive),-3.2e-05 (inactive),0.00549 (inactive),inactive,-6.84% (inactive)
CCC(C)Nc1nc(OC)nc(N(C)C#N)n1 (stereo unspecified),675,7.6% (inactive),-32.5% (inactive),130,0.721,0.541,0.135,-9.53% (inactive),-0.431 (inactive),-5.5e-05 (inactive),0.00571 (inactive),inactive,3.27% (inactive)
O=C(NCCN1CCCCC1)/C(=N\O)c1ccccc1,515,-13% (inactive),18.4% (inactive),155,1.4,0.164,-0.171,23.8% (inactive),-0.4 (inactive),-3.3e-05 (inactive),0.00408 (inactive),inactive,2.85% (inactive)
CCN(CC)Cc1c(O)ccc2c(C)c(CC(=O)OC)c(=O)oc12,660,-1.4% (inactive),1.9% (inactive),145,0.613,-0.319,-0.573,2.71% (inactive),-0.0165 (inactive),-6.9e-06 (inactive),0.00599 (inactive),inactive,5.82% (inactive)
